This passage reports Activity results from ChEMBL document CHEMBL1150958, “Growth-inhibitory activities of benzofuran and chromene derivatives toward Tenebrio molitor” (1998).

Test [1] relates to Tenebrio molitor. In words: Growth inhibition of last instar larvae of Tenebrio molitor assessed as successful pupation at 120 ug/larvae, applied topically measured every 24 hrs for 30 days. In kind it is functional. Also on record: scale not given: the % may be the effect or the level left. The procedure, abridged: (§1)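 Last-instar T. molitor larvae (113–160 mg, from a stock culture kept on wheat bran) were dosed once, topically on the ventral abdominal segments by microsyringe, with 2 µL acetone solution (120 µg compound per larva). Solvent-only controls were included. Larvae were unfed. Pupation and pupal-stage length were scored every 24 h to day 30. n = 60, mean (SE). Pupation was analysed by χ² test and pupal duration by Dunnett test.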

The subject of test [2] is Tenebrio molitor. In words: Growth inhibition of last instar larvae of Tenebrio molitor assessed as duration of pupal stage at 120 ug/larvae, applied topically measured every 24 hrs for 30 days. In kind it is functional. The procedure, abridged:
as §1

SMILES strings stand for the structures.

Regarding `CC(=O)c1ccc(O)c(C(=O)C=C(C)C)c1`, the Activity in test [1] came to 75%; in test [2] it was 11.4 days.
For `C=C(C)c1cc2cc(C(C)=O)c(O)cc2o1` [EUPARIN], in that order: 83% and 10.5 days.
For `C=C(CO)[C@@H]1Cc2cc(C(C)=O)ccc2O1` [BITALIN A], the Activity in test [1] was 75%; in test [2] it was 8.6 days.
Turning to `C=C(COC(C)=O)[C@@H]1Cc2cc(C(C)=O)c(O)cc2O1`, the Activity turned out to be 73.3% in test [1] and 11.2 days in test [2].
Regarding `CC(=O)c1cc2c(cc1O)OC(C)(C)C=C2` [DEMETHYLENCECALIN], the Activity in test [1] worked out at 66.6%; in test [2], 11.5 days.
For `O=C(O)/C=C/c1ccccc1` [CINNAMIC ACID], in that order: 92% and 8.7 days.
In the same order, the values of `C=C(CO)[C@@H]1Cc2cc(C(C)=O)c(O)cc2O1` are 73% and 11.6 days.
Take `CC(C)=CCc1cc(/C=C/C(=O)O)ccc1O` [DRUPANIN]: the Activity in test [1] was 63%; in test [2] it was 13 days.
For `CC(=O)c1ccc2c(c1)C(=O)CC(C)(C)O2`, in that order: 87% and 12.1 days.
For the molecule `O=C(O)/C=C/c1ccc(O)cc1` [COUMARIC ACID], the Activity in test [1] was 87%; in test [2], 10 days.
For `C=C(COC(C)=O)[C@@H]1Cc2cc(C(C)=O)ccc2O1`, in that order: 75% and 9.8 days.
In the same order, the values of `COC(=O)/C=C/c1ccc2c(c1)CCC(C)(C)O2` are 87% and 7 days.
With `CC(C)CCc1cc(CCC(=O)O)ccc1O`, the Activity in test [1] was 50%; in test [2], 10.2 days.
For `C=C(COC(=O)/C=C/c1ccc(O)cc1)[C@@H]1Cc2cc(C(C)=O)ccc2O1`, in that order: 26% and 10.5 days.
